This sample holds only a part of the variants without activity.

Sequences and labels used below:
B1: tRNA (parent)
chain: GUUCCGUUGGCGUAAUGGUAACGCGUCUCCCUCCUAAGGAGAAGACUGCGGGUUCGAGUCCCGUACGGAACG

This series covers variants of B1. Nature of the series: yeast fitness relative to wild type (ratio to wild type); higher = fitter; tRNA-Arg(CCU), competitive growth, 37 C, YPD. Summed up: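 Amplicons of the tRNA-Arg(CCU) gene were sequenced, 100-nucleotide paired-end, from the start population and from each end population of a pooled yeast competition. The competition, in six parallel replicates, lasted 24 hours in YPD at 37°C. Fitness relative to wild type was calculated from changes in genotype frequencies. Genotypes had to have ≥ 100 starting reads, and estimates < 0.5 were set to 0.5.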
Take GUUCCGUUGGCGUAAUGGUAACGCGUUUCCCUCUUAAGGACAAGACGGCGGGUUCGAGUCCCGUACGGAACG [C27U C34U G41C U47G]: the yeast fitness is at most 0.5.

Take GUUCCGUUGGCGUAAUGGUAACGCGUUUCCCUCCUAAGGACAAGACUGCGGGUUCGAGUCGCGUACGGAACG [C27U G41C C61G]: the yeast fitness was at most 0.5.

With GUUCCGUUGGCGUAAUGGUAACGCGUUUCCCUCCUAAGGAGAAGAUUGCGGGUUCGAGUCACGUACGGAACG [C27U C46U C61A], the yeast fitness was at most 0.5.

With GUUCCGUUGGCGUAAUGGUAACGCGUUUCCCUCCUAAGGAGAAGACUGCGCGUUAGAGUACCGUACGGAACG [C27U G51C C55A C60A], the yeast fitness is at most 0.5.

As for GUUCCGUUGGCGUAAUGGUAACGCGUUUCCCUCCUAAGCAGAAGACUGCGGGUUCGAGUACCGUACGGAACG [C27U G39C C60A], the yeast fitness is at most 0.5.

As for GUUCCGUUGGCGUAAUGGUAACGCGUUUCCCUCCUAAGGAGAAGACUGCGGGUUCGAGUCCCGUACAGUACG [C27U G67A A69U], the yeast fitness came to 0.692.

On to GUUCCGUUGGCGUAAUGGUAACGCGUUUCCCUCCUAAGGAGAAGAGUGCGGGUUCGAGUCCCGUACGGCACG [C27U C46G A69C], for which the yeast fitness came to 0.757.

As for GUUCCGUUGGCGUAAUGGUAACGCGUUUCCCUCCUAAGGAGAAGAUUACGGGUUCGAGUCCCGUACGGCACG [C27U C46U G48A A69C], the yeast fitness worked out at 0.696.

With GUUCCGUUGGCGUAAUGGUAACGCGUUUCCCUCCUAACGAGAAGACUGCGGGUUCGUGUCCCGUACGGAACG [C27U G38C A57U], the yeast fitness was 0.552.

In the case of GUUCCGUUGGCGUAAUGGUAACGCGUUUCCCUGCUAAGGAGAGGCCUGCGGGUUCGAGUCCCGUACGGAACG [C27U C33G A43G A45C], the yeast fitness turned out to be 0.634.

As for GUUCCGUUGGCGUAAUGGUAACGCGUUUCCCUCCUAACAAGACGACUGCGGGUUCGAGUGCCGUCCGGAACG [C27U G38C G39A A43C C60G A65C], the yeast fitness was at most 0.5.

As to GUUCCGUUGGCGUAAUGGUAACGCGUUACCCUCCUAGGGAGAAGACUGCGGGUUCGCCUCCCGUACGGAACG [C27U U28A A37G A57C G58C], the yeast fitness was 1.

With GUUCCGUUGGCGUAAUGGUAACGCGUUUCCCUUCCAAGGAGAAGACUGCGGGUUCGAGUCCCGUACGGAACG [C27U C33U U35C], the yeast fitness is at most 0.5.

GUUCCGUUGGCGUAAUGGUAACGCGUUUCCCUCCUAAAGAGAAGACUGCGGGUUCGAGUCCCGUACGGUACG [C27U G38A A69U]: the yeast fitness was determined as 0.667.

Take GUUCCGUUGGCGUAAUGGUAACGCGUUUCCCUCCUAAGGAGAAGACUGCGGGUUCGAGUCCCAUACGGAACG [C27U G63A]: the yeast fitness was 0.867.

Take GUUCCGUUGGCGUAAUGGUAACGCGUUUCCCUCCUAAGGAGAAGAUUACGGGUUCGAGUCCCGUACGAAACG [C27U C46U G48A G68A]: the yeast fitness turned out to be 0.635.

In the case of GUUCCGUUGGCGUAAUGGUAACGCGUUUCCCUCCUAAGGAGAAGACUCCGGGUUCGAGUCCCGUACGGAACG [C27U G48C], the yeast fitness was 0.958.

GUUCCGUUGGCGUAAUGGUAACGCGUUUCCCUCCUAAGGAGAAGACUGUGGGUACGGGUCCCGUAAGGAACG [C27U C49U U54A A57G C66A]: the yeast fitness turned out to be 0.629.

Turning to GUUCCGUUGGCGUAAUGGUAACGCGUUUCCCUCCUAAGGAGAAGACUGCGGGUUCCAGUCCCGUACGGAACG [C27U G56C], the yeast fitness is 0.595.

Turning to GUUCCGUUGGCGUAAUGGUAACGCGUUUCCCUCCUAAGGAGAAGACUGCGGGUUCAAGUCCCGUACGGAACG [C27U G56A], the yeast fitness stood at 0.998.

For GUUCCGUUGGCGUAAUGGUAACGCGUUUCCCUCCUAAGGAGAAGACUAUGGGUUCGAGUCCCGUACGGAACG [C27U G48A C49U], the yeast fitness amounted to 1.01.

As to GUUCCGUUGGCGUAAUGGUAACGCGUUUCCCUCCUAAGGAGAAGACUGCGGGUUAGAAUCCCGUACGGAACG [C27U C55A G58A], the yeast fitness is at most 0.5.

In the case of GUUCCGUUGGCGUAAUGGUAACGCGUUUCCCUCCUAACGAGAAGACUGCGGGUUCGAGUCCCGUACAGAACG [C27U G38C G67A], the yeast fitness is at most 0.5.

For GUUCCGUUGGCGUAAUGGUAACGCGUUUCCCUCCUAAGGAGAAGACUGCGGGUUCGACUCCCGUACGGAUCG [C27U G58C A70U], the yeast fitness was determined as 0.876.

As for GUUCCGUUGGCGUAAUGGUAACGCGUUUCCCUCCUAAAGAGAAGACUGCGAGUUCGAGUCCCGUACGGAACG [C27U G38A G51A], the yeast fitness was at most 0.5.

For the variant GUUCCGUUGGCGUAAUGGUAACGCGUUUCCCUGGUAAGGAGAAAACUGCAGAUUCGAGUCCCGUUCGGAACG [C27U C33G C34G G44A G50A G52A A65U], the yeast fitness was at most 0.5.

On to GUUCCGUUGGCGUAAUGGUAACGCGUUUCCUUCCUAAGGAGAAGACUGCGGGCUCGAGUCCCGUACGGAACG [C27U C31U U53C], for which the yeast fitness stood at 0.678.

With GUUCCGUUGGCGUAAUGGUAACGCGUUUCCCUUCUUAGGAGAAGACUGCGGGUUCGAGUCCCGUACGGAACG [C27U C33U A36U], the yeast fitness was at most 0.5.

In the case of GUUCCGUUGGCGUAAUGGUAACGCGUUUCCCUCCUAAGGAAAAGACUGCGGGUUCGAGUACCGUACGGAACG [C27U G41A C60A], the yeast fitness came to 0.878.

For the variant GUUCCGUUGGCGUAAUGGUAACGCGUUUCCCUCCUAAGGAGAAGACUGGGGGUUCGAGUCCCGUACGGUACG [C27U C49G A69U], the yeast fitness was 0.542.

Regarding GUUCCGUUGGCGUAAUGGUAACGCGUUUCCCUCCUAAGGAGAAGACUGCGGGUUUGAGUUCCGUACGGAUCG [C27U C55U C60U A70U], the yeast fitness is at most 0.5.

Turning to GUUCCGUUGGCGUAAUGGUAACGCGUUUCCCUCCUAAGCAGAAGACUGCGGAUUCAAGUCCCGUACGGAACG [C27U G39C G52A G56A], the yeast fitness was 0.559.

As for GUUCCGUUGGCGUAAUGGUAACGCGUUUCCCUCCUAAGGAGAAGACUGCGGGUUCGAAUCCCGUACGGAGCG [C27U G58A A70G], the yeast fitness was determined as 0.753.

Consider GUUCCGUUGGCGUAAUGGUAACGCGUUUCCCUCCUAAGGAGAAGACUGCGGAAUCGAGUCCUGUACGGAACG [C27U G52A U53A C62U], for which the yeast fitness is at most 0.5.

For the variant GUUCCGUUGGCGUAAUGGUAACGCGUUUCCCUCCUAAGCAGAAGACUGCGGGUUCGAGUCCCGUACGGAACG [C27U G39C], the yeast fitness was determined as 0.613.

GUUCCGUUGGCGUAAUGGUAACGCGUUUCCCUCCUAAGGAGAAGACUGCGGGUUCGAGUGCCGUACGGAACG [C27U C60G]: the yeast fitness was determined as 0.735.

Consider GUUCCGUUGGCGUAAUGGUAACGCGUUUCCCUCCUAAGGAGAAGACUGCGGGUUCGAGUCCUGUACAGAACG [C27U C62U G67A], for which the yeast fitness was 0.573.
